Laboratory results from ChEMBL document CHEMBL1142420, “Synthesis and DNA-cleaving activity of lactenediynes conjugated with DNA-complexing moieties” (2008).

Experiments:
MOLT-4 = assay: Cytotoxicity against human MOLT4 cells after 48 hrs by SRB assay; format: functional; conditions: MOLT-4, 48 h
Summary of the method: (§1)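 Run at NCI: cell lines exposed 48 h to a range of concentrations, with untreated controls under identical conditions. Growth measured by sulforhodamine B staining with colorimetric read-out. Percent growth computed from test, time-zero and control absorbances. GI50, TGI and LC50 read from PG versus log10 molar concentration as the concentrations giving PG = 50, 0 and -50.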

SNB-19 = assay: Cytotoxicity against human SNB19 cells after 48 hrs by SRB assay; format: functional; conditions: SNB-19, 48 h
Summary of the method: (§2)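 Run at NCI: cells exposed 48 h to a range of concentrations, with untreated controls under identical conditions. Growth measured by sulforhodamine B staining with colorimetric read-out. Percent growth (PG) calculated from absorbance at 48 h with drug, at time zero, and at 48 h without drug. Log molar concentration plotted against PG; GI50 at PG = 50, TGI at PG = 0, LC50 at PG = −50.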

A549 = assay: Cytotoxicity against human A549 cells after 48 hrs by SRB assay; format: functional; conditions: A549, 48 h; summary of the method: as §1
M14 = assay: Cytotoxicity against human M14 cells after 48 hrs by SRB assay; format: functional; conditions: M14, 48 h; summary of the method: as §1
OVCAR-4 = assay: Cytotoxicity against human OVCAR4 cells after 48 hrs by SRB assay; format: functional; conditions: OVCAR-4, 48 h; summary of the method: as §1
SK-MEL-2 = assay: Cytotoxicity against human SK-MEL-2 cells after 48 hrs by SRB assay; format: functional; conditions: SK-MEL-2, 48 h; summary of the method: as §1
NCI-H23 = assay: Cytotoxicity against human NCI-H23 cells after 48 hrs by SRB assay; format: functional; conditions: NCI-H23, 48 h, read-out: Log LC50 (the source's name) (converted); summary of the method: as §2
RXF 393 = assay: Cytotoxicity against human […] cells after 48 hrs by SRB assay; format: functional; conditions: RXF 393, 48 h; summary of the method: as §1
OVCAR-5 = assay: Cytotoxicity against human OVCAR5 cells after 48 hrs by SRB assay; format: functional; conditions: OVCAR-5, 48 h; summary of the method: as §1
T47D = assay: Cytotoxicity against human T47D cells after 48 hrs by SRB assay; format: functional; summary of the method: as §1
UO-31 = assay: Cytotoxicity against human UO31 cells after 48 hrs by SRB assay; format: functional; conditions: UO-31, 48 h; summary of the method: as §1
U-251 = assay: Cytotoxicity against human U251 cells after 48 hrs by SRB assay; format: functional; conditions: U-251, 48 h; summary of the method: as §1
Escherichia coli = assay: Induction of plasmid pBR322 DNA cleavage assessed as concentration required to cleave 50% of DNA after 24 hrs by gel electrophoresis
Summary of the method: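 Supercoiled pBR322 (90% form I) diluted to 50 µg/mL (75 µM/bp) in pH 7.5 Tris 40 mM/EDTA 4 mM. Incubated 24 h at 37 °C, then run on agarose gel with ethidium bromide and viewed at 302 nm. Form I versus II+III quantified by densitometry after subtracting form II present in the control.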

DU-145 = assay: Cytotoxicity against human DU145 cells after 48 hrs by SRB assay; format: functional; conditions: DU-145, 48 h; summary of the method: as §1
COLO 205 = assay: Cytotoxicity against human COLO205 cells after 48 hrs by SRB assay; format: functional; conditions: COLO 205, 48 h; summary of the method: as §1
ACHN = assay: Cytotoxicity against human ACHN cells after 48 hrs by SRB assay; format: functional; summary of the method: as §1
RPMI-8226 = assay: Cytotoxicity against human RPMI8226 cells after 48 hrs by SRB assay; format: functional; conditions: RPMI-8226, 48 h; summary of the method: as §1
[1] = read-out: Log LC50 (the source's name) (converted)

CC(=O)O[C@@H]1C#C/C=C\C#CC[C@H]2C(=O)N(C(=O)OC(C)(C)C)[C@H]12
GI50 (MOLT-4): 0.407 µM | CC50 (MOLT-4; [1]): > 100 µM | TGI (MOLT-4; read-out: Log TGI (converted)): > 100 µM | CC50 (SNB-19; [1]): > 100 µM | TGI (SNB-19; read-out: Log TGI (converted)): > 100 µM | GI50 (A549): 28.2 µM | CC50 (A549; [1]): > 100 µM | TGI (A549; read-out: Log TGI (converted)): > 100 µM | GI50 (M14): 39.8 µM | CC50 (M14; [1]): > 100 µM | TGI (M14; read-out: Log TGI (converted)): > 100 µM | GI50 (OVCAR-4): > 100 µM | CC50 (OVCAR-4; [1]): > 100 µM | TGI (OVCAR-4; read-out: Log TGI (converted)): > 100 µM | GI50 (SK-MEL-2): 47.9 µM | CC50 (SK-MEL-2; [1]): > 100 µM | TGI (SK-MEL-2; read-out: Log TGI (converted)): > 100 µM | CC50 (NCI-H23): > 100 µM | GI50 (RXF 393): 20.4 µM | CC50 (RXF 393; [1]): > 100 µM | TGI (RXF 393; read-out: Log TGI (converted)): 69.2 µM | GI50 (OVCAR-5): > 100 µM | CC50 (OVCAR-5; [1]): > 100 µM | TGI (OVCAR-5; read-out: Log TGI (converted)): > 100 µM | GI50 (T47D): 100 µM | CC50 (T47D; [1]): > 100 µM | TGI (T47D; read-out: Log TGI (converted)): > 100 µM | GI50 (UO-31): 5.89 µM | CC50 (UO-31; [1]): > 100 µM | TGI (UO-31; read-out: Log TGI (converted)): > 100 µM | GI50 (U-251): 16.2 µM | CC50 (U-251; [1]): > 100 µM | TGI (U-251; read-out: Log TGI (converted)): > 100 µM | CS50 (Escherichia coli): 40 µM | GI50 (DU-145): 16.2 µM | CC50 (DU-145; [1]): > 100 µM | TGI (DU-145; read-out: Log TGI (converted)): 56.2 µM | GI50 (COLO 205): 39.8 µM | CC50 (COLO 205; [1]): > 100 µM | TGI (COLO 205; read-out: Log TGI (converted)): > 100 µM | GI50 (ACHN): 2.63 µM | CC50 (ACHN; [1]): > 100 µM | TGI (ACHN; read-out: Log TGI (converted)): 25.7 µM | GI50 (RPMI-8226): 17.8 µM | CC50 (RPMI-8226; [1]): > 100 µM | TGI (RPMI-8226; read-out: Log TGI (converted)): > 100 µM
